Only some compounds are listed: those with a hit (about 2.2% of all), similar ones and a draw of the others.
NR2E3 ag-1 = activates human NR2E3 receptor | CHO-S Gal4-NCOR/VP16-NR2E3 two-hybrid, luciferase | inhibition of corepressor binding, % at 3.98 µM | actives 0.35% (n = 360,000) | AID 602229;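 active means inhibition above the mean of all tested compounds plus 3 SD, cut at about 70% in these data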;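 further: higher means lower luciferase signal from less NR2E3 corepressor binding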
NR2E3 ag-2 = NR2E3 (human) agonism; GST-NR2E3/biotin-RetCOR TR-FRET, 1536-well; AID 2300; actives 0.12% (n = 320,000); inhibition of corepressor binding, % at 4.78 µM; Q9Y5X4;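 active means percent inhibition above the cutoff of mean plus 3 SD of all tested compounds, set per screening campaign, cut at about 20% in these data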
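Material: NR2E3–RetCOR corepressor complex / Incubation: Compound–protein incubation for 5 h at 4 °C / Dosing: compound at 4.8 µM, single dose / Detection: time-resolved FRET / Benchmarks: high control biotin, low control 0.6% DMSO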
miR122 inh = miR-122 inhibition in Huh7 cells. Huh7 miR-122 Renilla luciferase sensor, 48 h; neutral wells = 0, positive control = 100. actives 0.3% (n = 340,000). activation (reporter increase), % at 12.5 µM. AID 602342;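 active means mean replicate activation score at least 90 and every replicate individually at or above 90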;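 further: higher luciferase means less miR-122 activity so hits act as miR-122 inhibitors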
697 NFkB inh = inhibitors of the PMA/ionomycin-induced NF-kB reporter in 697 B cells; 697 B-cell NF-kB luciferase reporter, 16 h; inhibition, % at 4 µM; actives 0.33% (n = 330,000); AID 435022; in the data active means inhibition above about 35%
FGF22 binding = shifts melting point of recombinant human FGF22; actives 1.5% (n = 340,000); activity (Tm shift, normalised), % at 9.99 µM; recombinant FGF22 thermal shift, SYPRO orange fluorescence; percent of sucrose octasulfate shift, DMSO zero; AID 651658; Q9HCT0;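 active means mean Tm shift, scaled 0 neutral to 100 positive control, at about 1.3% or above, every replicate too, limit read from the data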
Target sequence (Q9HCT0 whole entry, looked up): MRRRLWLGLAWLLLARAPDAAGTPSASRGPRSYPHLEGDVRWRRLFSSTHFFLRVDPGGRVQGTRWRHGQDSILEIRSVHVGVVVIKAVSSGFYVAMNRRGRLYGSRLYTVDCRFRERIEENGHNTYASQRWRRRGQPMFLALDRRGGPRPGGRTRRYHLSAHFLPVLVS
Jurkat NFkB inh = inhibitors of the PMA/ionomycin-induced NF-kB reporter in Jurkat cells. PMA/ionomycin-induced NF-kB luciferase reporter, luminescence. AID 435003. inhibition, % at 4 µM. actives 0.53% (n = 330,000); in the data active means inhibition above about 50%
Jurkat NFkB conf = inhibitors of the PMA/ionomycin-induced NF-kB reporter in Jurkat cells, retest | shares compounds with Jurkat NFkB inh | Jurkat NF-kB luciferase, 16 h | actives 27% (n = 2,700) | inhibition, % at 4 µM;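 active means inhibition reaching about 45% at 4 µM in either replicate, limit read from the data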
Hits are given with their value.

Screening Cc1ccc(CNC(=O)CNC(=O)c2c(C)nn(C)c2Cl)cc1 returned NR2E3 ag-1 inactive, NR2E3 ag-2 inactive, miR122 inh inactive, 697 NFkB inh inactive and Jurkat NFkB inh inactive.
`CCCN1C[C@H](C)[C@H](OC)CN(C)C(=O)c2cc(NC(=O)Nc3c(C)noc3C)ccc2OC[C@@H]1C` gave FGF22 binding inactive.
Screening CC(=O)NC(c1ccc2ccccc2c1)c1ccc2cccnc2c1O (stereo not given) returned NR2E3 ag-1 inactive, NR2E3 ag-2 inactive, 697 NFkB inh inactive, FGF22 binding inactive, Jurkat NFkB inh 56.8 and Jurkat NFkB conf 82.2.
Cc1cc(NC(=O)c2cc3cccc([N+](=O)[O-])c3[nH]2)ccc1F was read as NR2E3 ag-1 inactive, NR2E3 ag-2 inactive, 697 NFkB inh inactive, FGF22 binding inactive, Jurkat NFkB inh inactive and Jurkat NFkB conf inactive.
For COc1ccc(C(=O)N2C[C@@H]3[C@H](c4ccccc42)[C@H](CO)N3C(=O)c2ccc(F)cc2)cc1 the results were miR122 inh inactive and FGF22 binding inactive.
`Cc1cc(N/C=C/C(=O)c2ccccc2)ccc1Br` gave NR2E3 ag-1 inactive, NR2E3 ag-2 inactive, miR122 inh inactive, 697 NFkB inh inactive, Jurkat NFkB inh inactive and Jurkat NFkB conf inactive.
For N/C(=N\OC(=O)c1ccc(Cl)cc1)c1ccn[nH]1 the results were NR2E3 ag-1 inactive, NR2E3 ag-2 inactive, miR122 inh inactive, 697 NFkB inh inactive, FGF22 binding inactive, Jurkat NFkB inh inactive and Jurkat NFkB conf inactive.
`Cc1noc(C)c1COc1cccc(C(=O)OC(C)C(=O)Nc2ccc3c(c2)OCO3)c1` (stereo not given) gave NR2E3 ag-1 inactive, NR2E3 ag-2 inactive, miR122 inh inactive, 697 NFkB inh inactive, Jurkat NFkB inh 58 and Jurkat NFkB conf inactive.
Screening CN(C)c1ccc(/C=C/c2cccc[n+]2[O-])cc1 returned NR2E3 ag-1 inactive, NR2E3 ag-2 inactive, miR122 inh inactive, 697 NFkB inh inactive, FGF22 binding inactive and Jurkat NFkB inh inactive.
`C/C(=N\NC(=O)c1cccc(Br)c1)c1ccccn1` gave NR2E3 ag-1 inactive, NR2E3 ag-2 inactive, miR122 inh inactive, 697 NFkB inh inactive, FGF22 binding inactive, Jurkat NFkB inh 91.9 and Jurkat NFkB conf inactive.
`COc1cccc(C(=O)Nc2ccc(F)cc2F)c1` gave NR2E3 ag-1 inactive, NR2E3 ag-2 inactive, miR122 inh inactive, 697 NFkB inh inactive and Jurkat NFkB inh inactive.
For O=CN/N=C/c1c(O)ccc2ccccc12 the results were NR2E3 ag-1 inactive, NR2E3 ag-2 inactive, miR122 inh inactive, 697 NFkB inh inactive, FGF22 binding inactive and Jurkat NFkB inh inactive.
O=C(C[C@@H]1C=C[C@H](NC(=O)C2CCOCC2)[C@@H](CO)O1)NCC1CCCCC1 was read as FGF22 binding inactive.
For CCCCOC(=O)Nc1nc2ccccc2s1 the results were NR2E3 ag-1 inactive, NR2E3 ag-2 inactive, miR122 inh inactive, 697 NFkB inh inactive, Jurkat NFkB inh inactive and Jurkat NFkB conf inactive.
For O=C(Nc1ccc2c(c1)OCO2)c1ccc(Cl)cc1Cl the results were NR2E3 ag-1 inactive, NR2E3 ag-2 inactive, miR122 inh inactive, 697 NFkB inh inactive, FGF22 binding inactive, Jurkat NFkB inh inactive and Jurkat NFkB conf inactive.
COCC(=O)N1[C@@H]2c3ccc(-c4ccccc4)c(=O)n3C[C@@H]2[C@@H](CO)[C@@H]1C(=O)Nc1ccccc1 was read as miR122 inh inactive.
Screening Cc1cnc(NC(=O)c2ccc3c(c2)OCCO3)s1 returned NR2E3 ag-1 inactive, NR2E3 ag-2 inactive, miR122 inh inactive, 697 NFkB inh inactive, FGF22 binding inactive, Jurkat NFkB inh 70 and Jurkat NFkB conf 77.

Compound activity deposited in PubChem by several laboratories.
